Reference: ChEMBL document CHEMBL1212784, “Structure-microbicidal activity relationship of synthetic fragments derived from the antibacterial alpha-helix of human lactoferrin” (2010)
In brackets after ≈: the same amount, converted by molar mass. Positions of bridges follow the written chain, without caps; N, C: chain ends. Residues, ends and D or L forms follow the SMILES beside them.

Key:
Enterococcus faecalis = experiment: Antimicrobial activity against Enterococcus faecalis ATCC 19433 using in brain heart infusion medium(dil) after 2 hrs at 25 ug/ml; assay type: functional
Method in brief: (§1)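 Single-concentration screen: log-phase organisms (~2 × 10^5 cells/ml) incubated 2 h at 37°C in diluted BHI (1/100 of 3.4%, pH 6.7 to 6.9) with 25 μg/ml peptide (10 μg/ml for E. coli O6 and C. albicans); viable counts on blood agar; scored as ≥99% killed or not; duplicates.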

Candida albicans [1] = experiment: Antimicrobial activity against Candida albicans ATCC […] after 20 hrs incubation in bactopeptone; assay type: functional; settings: ATCC 64549, 20 h
Method in brief: (§2)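 Microplate killing assay in 1% Bactopeptone (pH 7.0). Log-phase organisms (BHI overnight, 2 h subculture, 37°C, washed), final ~2 × 10^5 cells/ml, with twofold peptide dilutions, 37°C humid chamber 2 h (or 20 h where stated). 5 μl drops plated on blood agar overnight; MMC99 = lowest concentration giving ≥99% inoculum reduction; duplicates.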

Candida albicans [2] = experiment: Antimicrobial activity against Candida albicans ATCC […] using in brain heart infusion medium(dil) after 2 hrs at 10 ug/ml; assay type: functional, ATCC 64549; method in brief: as §1
Candida albicans [3] = experiment: Antimicrobial activity against Candida albicans ATCC […] incubation in bactopeptone; assay type: functional; settings: ATCC 64549; method in brief: as §2
Pseudomonas aeruginosa = experiment: Antimicrobial activity against Pseudomonas aeruginosa CCUG 551 using in brain heart infusion medium(dil) after 2 hrs at 25 ug/ml; assay type: functional; method in brief: as §1
Escherichia coli [4] = experiment: Antimicrobial activity against Escherichia coli O14 using in brain heart infusion medium(dil) after 2 hrs at 25 ug/ml; assay type: functional; method in brief: as §1
Escherichia coli [5] = experiment: Antimicrobial activity against Escherichia coli O6 using in brain heart infusion medium(dil) after 2 hrs at 10 ug/ml; assay type: functional; method in brief: as §1
[6] = Antimicrobial activity against Escherichia coli O6 K5 incubation in bactopeptone; assay type: functional; method in brief: as §2
[7] = Antimicrobial activity against Escherichia coli O6 K5 after 20 hrs incubation in bactopeptone; assay type: functional; settings: K5, 20 h; method in brief: as §2
Klebsiella pneumoniae = experiment: Antimicrobial activity against Klebsiella pneumoniae CCUG 9997 using in brain heart infusion medium(dil) after 2 hrs at 25 ug/ml; assay type: functional; method in brief: as §1
[8] = Antimicrobial activity against Escherichia coli O6 K5 after 2 hrs incubation in bactopeptone; assay type: functional; settings: K5, 2 h; method in brief: as §2
[9] = test system: Staphylococcus epidermidis; experiment: Antimicrobial activity against Staphylococcus epidermidis CCUG 18000A using in brain heart infusion medium(dil) after 2 hrs at 25 ug/ml; assay type: functional; method in brief: as §1
Staphylococcus aureus [10] = experiment: Antimicrobial activity against Staphylococcus aureus 1800 (CCUG 1800) incubation in bactopeptone; assay type: functional; method in brief: as §2
Staphylococcus aureus [11] = experiment: Antimicrobial activity against Staphylococcus aureus 1800 (CCUG 1800) using in brain heart infusion medium(dil) after 2 hrs at 25 ug/ml; assay type: functional; method in brief: as §1
Candida albicans [12] = experiment: Antimicrobial activity against Candida albicans ATCC […] after 2 hrs incubation in bactopeptone; assay type: functional; settings: ATCC 64549, 2 h; method in brief: as §2
Staphylococcus aureus [13] = experiment: Antimicrobial activity against Staphylococcus aureus 1800 (CCUG 1800) after 20 hrs incubation in bactopeptone; assay type: functional; method in brief: as §2
Staphylococcus aureus [14] = experiment: Antimicrobial activity against Staphylococcus aureus 1800 (CCUG 1800) after 2 hrs incubation in bactopeptone; assay type: functional; method in brief: as §2
Candida albicans [15] = experiment: Antimicrobial activity against Candida albicans ATCC […] at 65.4 uM within 5 mins; assay type: functional, ATCC 64549
Method in brief: (§3)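 Killing kinetics in Bactopeptone with 62.7 μM or 65.4 μM peptide against ~2 × 10^5 cells/ml; samples taken immediately after mixing and at 5, 10, 30, 60 and 120 min, serially diluted and plated for viable counts; percent of inoculum killed; duplicates.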

Staphylococcus aureus [16] = experiment: Antimicrobial activity against Staphylococcus aureus 1800 (CCUG 1800) at 62.7 uM within 30 mins; assay type: functional; settings: in the assay text read “65.4 uM” for “62.7 uM”; method in brief: as §3
Staphylococcus aureus [17] = experiment: Antimicrobial activity against Staphylococcus aureus 1800 (CCUG 1800) at 65.4 uM within 10 mins; assay type: functional; settings: in the assay text read “62.7 uM” for “65.4 uM”; method in brief: as §3
Candida albicans [18] = experiment: Antimicrobial activity against Candida albicans ATCC […] at 62.7 uM within 5 mins; assay type: functional, ATCC 64549; method in brief: as §3

H-CFQWQRNMRKVR-OH
Activity (Enterococcus faecalis): >=99% | MIC99 (Candida albicans [1]): 100 µg/mL | Activity (Candida albicans [2]): >=99% | MIC99 (Candida albicans [3]): 50 µg/mL | Activity (Pseudomonas aeruginosa): >=99% | Activity (Escherichia coli [4]): >=99% | Activity (Escherichia coli [5]): >=99% | MIC99 [6]: 100 µg/mL | MIC99 [7]: 50 µg/mL | Activity (Klebsiella pneumoniae): <99% | MIC99 [8]: 100 µg/mL | Activity [9]: >=99% | MIC99 (Staphylococcus aureus [10]): > 100 µg/mL | Activity (Staphylococcus aureus [11]): >=99% | MIC99 (Candida albicans [12]): > 200 µg/mL | MIC99 (Staphylococcus aureus [13]): > 100 µg/mL | MIC99 (Staphylococcus aureus [14]): > 100 µg/mL

CC[C@H](C)[C@H](NC(=O)[C@@H]1CSSC[C@H](NC(=O)[C@H](CCCCN)NC(=O)[C@@H](NC(=O)[C@H](C)NC(=O)[C@H](CCC(=O)O)NC(C)=O)[C@@H](C)O)C(=O)N[C@@H](Cc2ccccc2)C(=O)N[C@@H](CCC(N)=O)C(=O)N[C@@H](Cc2c[nH]c3ccccc23)C(=O)N[C@@H](CCC(N)=O)C(=O)N[C@@H](CCCNC(=N)N)C(=O)N[C@@H](CC(N)=O)C(=O)N[C@@H](CCSC)C(=O)N[C@@H](CCCNC(=N)N)C(=O)N[C@@H](CCCCN)C(=O)N[C@@H](C(C)C)C(=O)N[C@@H](CCCNC(=N)N)C(=O)NCC(=O)N2CCC[C@H]2C(=O)N2CCC[C@H]2C(=O)N[C@@H](C(C)C)C(=O)N[C@@H](CO)C(=O)N1)C(=O)N[C@@H](CCCCN)C(=O)N[C@@H](CCCNC(=N)N)C(N)=O (Ac-EATKCFQWQRNMRKVRGPPVSCIKR-NH2; disulfide 5-22)
MIC99 (Candida albicans [3]): 200 µg/mL (≈ 65.4 µM) | MIC99 [6]: 50 µg/mL (≈ 16.3 µM) | Activity (Candida albicans [15]): >90% | MIC99 (Staphylococcus aureus [10]): 50 µg/mL (≈ 16.3 µM) | Activity (Staphylococcus aureus [16]): 80%

H-CFAWQRAMRKVR-OH
MIC99 (Candida albicans [3]): 25 µg/mL | Activity (Staphylococcus aureus [17]): 90% | MIC99 [6]: 25 µg/mL | Activity (Candida albicans [18]): 99% | MIC99 (Staphylococcus aureus [10]): 50 µg/mL

H-TKCFQWQRNMRKVR-OH
Activity (Enterococcus faecalis): >=99% | MIC99 (Candida albicans [1]): 50 µg/mL | Activity (Candida albicans [2]): >=99% | Activity (Pseudomonas aeruginosa): >=99% | Activity (Escherichia coli [4]): >=99% | Activity (Escherichia coli [5]): >=99% | MIC99 [7]: 25 µg/mL | Activity (Klebsiella pneumoniae): >=99% | MIC99 [8]: 50 µg/mL | Activity [9]: >=99% | Activity (Staphylococcus aureus [11]): >=99% | MIC99 (Candida albicans [12]): > 200 µg/mL | MIC99 (Staphylococcus aureus [13]): 100 µg/mL | MIC99 (Staphylococcus aureus [14]): 50 µg/mL

H-KCFQWQRNMRKVR-OH
Activity (Enterococcus faecalis): >=99% | MIC99 (Candida albicans [1]): 50 µg/mL | Activity (Candida albicans [2]): >=99% | Activity (Pseudomonas aeruginosa): >=99% | Activity (Escherichia coli [4]): >=99% | Activity (Escherichia coli [5]): >=99% | MIC99 [7]: 12 µg/mL | Activity (Klebsiella pneumoniae): >=99% | MIC99 [8]: 25 µg/mL | Activity [9]: >=99% | Activity (Staphylococcus aureus [11]): >=99% | MIC99 (Candida albicans [12]): 200 µg/mL | MIC99 (Staphylococcus aureus [13]): 50 µg/mL | MIC99 (Staphylococcus aureus [14]): 25 µg/mL

H-PEATKCFQWQRNMRKVR-OH
Activity (Enterococcus faecalis): >=99% | Activity (Candida albicans [2]): <99% | Activity (Pseudomonas aeruginosa): <99% | Activity (Escherichia coli [4]): <99% | Activity (Escherichia coli [5]): <99% | Activity (Klebsiella pneumoniae): <99% | Activity [9]: >=99% | Activity (Staphylococcus aureus [11]): >=99%

H-EATKCFQWQRNMRKVR-OH
Activity (Enterococcus faecalis): >=99% | Activity (Candida albicans [2]): <99% | Activity (Pseudomonas aeruginosa): <99% | Activity (Escherichia coli [4]): <99% | Activity (Escherichia coli [5]): >=99% | Activity (Klebsiella pneumoniae): <99% | Activity [9]: >=99% | Activity (Staphylococcus aureus [11]): >=99%
